Results on 96 compounds are retold here after ChEMBL document CHEMBL4513216, “Probing the Open Global Health Chemical Diversity Library for Multistage-Active Starting Points for Next-Generation Antimalarials” (ACS Infect Dis, 2020).

The nature of the data set: Toxicity liver stage against HepG2, at 10uM. The settings on record: human, HepG2-A16-CD81EGFP cells; read-out: INHIBITION
In kind it is cell-based. Further details: test concentration 10 uM, cell line HepG2-A16-CD81EGFP. The essentials: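 Uninfected HepG2-A16-CD81EGFP cells, 3 × 10^3 per well, 1536-well, plated on prespotted compound at 10 μM final, parasite-free screening media added to match infected plates; puromycin 10 μM positive, DMSO 0.5% negative; run in parallel with 48 h PbLuc assay at 37 °C, 5% CO2; viability by CellTiter-Glo luminescence, normalized to controls.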

On to `Cc1nc2n(n1)CC(Nc1nc(C(F)(F)F)nc3ccccc13)CC2` (stereo unspecified), for which the cytotoxicity at 10 µM was -0.978%.

For `Fc1cccnc1N1CCOCC2(CCCN(c3nncs3)C2)C1` (stereo unspecified), the cytotoxicity at 10 µM is 3.44%.

Consider `CN1CCC(c2cccc(CCC(=O)NCC(N)=O)n2)CC1`, for which the cytotoxicity at 10 µM is -20.1%.

Turning to `CC(c1ccc2c(c1)OCO2)n1cc2nc(N(C)C)[nH]cc-2c1=O` (stereo unspecified), the cytotoxicity at 10 µM was -2.72%.

Take `Cc1cccc(CN2CCc3ncnc(C)c3CC2)n1`: the cytotoxicity at 10 µM is -17.4%.

Turning to `Cc1nc(C)n(CC2CN(Cc3ccncc3)Cc3nccn3C2)n1` (stereo unspecified), the cytotoxicity at 10 µM is -142%.

On to `CC(=O)NC(Cc1c[nH]c2cc(F)ccc12)C(=O)Nc1nonc1C` (stereo unspecified), for which the cytotoxicity at 10 µM was -9.93%.

`O=C(CCn1ccc2ccccc21)N1CCC(Nc2cccnn2)CC1`: the cytotoxicity at 10 µM is 3.79%.

For `CNS(=O)(=O)c1cc(C(=O)NC2COc3ccccc3C2)ccc1OC` (stereo unspecified), the cytotoxicity at 10 µM stood at 18.9%.

As for `Cc1ncc2c(n1)CN(CC(=O)Nc1nncs1)CC2`, the cytotoxicity at 10 µM is -10.8%.

Turning to `CS(=O)(=O)NCCNCc1ccc(Br)s1`, the cytotoxicity at 10 µM is -3.04%.

Take `OCCOc1cc(F)ccc1NCc1cccc(F)c1F`: the cytotoxicity at 10 µM is -6.14%.

For the compound `Cc1ccc(OCCN(C)C(=O)CCCN2CCCC2=O)c(C)c1`, the cytotoxicity at 10 µM was -8.38%.

`CCC(CO)N(Cc1ccco1)C(=O)c1ccc(F)cc1Cl` (stereo unspecified): the cytotoxicity at 10 µM is -0.247%.

Turning to `OC(CNCc1nnc2ccccn12)c1ccc2c(c1)OCCCO2` (stereo unspecified), the cytotoxicity at 10 µM was 2.93%.

For `COc1ccc(CN2CCn3cc(CNC(=O)CC4CC4)nc3C2)cc1`, the cytotoxicity at 10 µM is -82.6%.

With `CCc1ccc(CN(Cc2ccccc2)CC(C)CO)nc1` (stereo unspecified), the cytotoxicity at 10 µM amounted to 9.11%.

Take `Cn1nc(N2CCCC(C(=O)Nc3nc4ccccc4[nH]3)C2)ccc1=O` (stereo unspecified): the cytotoxicity at 10 µM was found to be 1.08%.

For the compound `COCCCNC(=O)c1cc(C(C)C)nc(N2CCCCCC2)n1`, the cytotoxicity at 10 µM was found to be 9.15%.

For `O=C(c1cc[nH]n1)N1CCOCC2(C1)CN(c1ccccc1)C(=O)CO2` (stereo unspecified), the cytotoxicity at 10 µM was -4.96%.

With `O=C(Nc1nncs1)N(Cc1cccc(O)c1)C1CC1`, the cytotoxicity at 10 µM stood at 4.14%.

Take `CC(C#N)CNC(=O)Nc1ccc(-c2cc[nH]n2)cc1` (stereo unspecified): the cytotoxicity at 10 µM was -3.27%.

As to `C=C(C)CN1CCC(Nc2nc(C)ns2)CC1`, the cytotoxicity at 10 µM was -8.39%.

For `Fc1cccc(N2CCCC3(CN(Cc4cccnc4)CCO3)C2)c1` (stereo unspecified), the cytotoxicity at 10 µM is -78.2%.

On to `O=C(c1ccc(F)c(F)c1)N1CCC[C@]2(C[C@@H](OCC3CC3)CO2)C1`, for which the cytotoxicity at 10 µM is -70.1%.

For the compound `Cc1cc2ccncc2n1CC1(O)CCN(C(=O)c2ccccn2)CC1`, the cytotoxicity at 10 µM was 0.166%.

Regarding `CC(C)CNC(=O)c1ccc(NC(=O)NC2CC2)cc1Cl`, the cytotoxicity at 10 µM turned out to be 2.56%.

Consider `COC(=O)c1ccc(Cn2cnc(C#N)n2)cc1`, for which the cytotoxicity at 10 µM is -4.74%.

Turning to `Cc1ccc(C)c(S(=O)(=O)CCN2CCc3c(ncn3C)C2)c1`, the cytotoxicity at 10 µM is -12.5%.

Take `O=C(NCC1CC1)[C@H]1CC[C@@H]2[C@@H](CCN2Cc2ccoc2)O1`: the cytotoxicity at 10 µM is -14.1%.

As to `CN(C)C(=O)N1C[C@@H]2CCCO[C@@H]2[C@H](N(C)Cc2ccco2)C1`, the cytotoxicity at 10 µM is -7.82%.

With `c1ccc2nc(N3CCCC3)c(NCc3nnc4n3CCC4)nc2c1`, the cytotoxicity at 10 µM was found to be 6.9%.

With `Cc1cn(Cc2ccc(F)c(F)c2)nc1N`, the cytotoxicity at 10 µM is -13.5%.

For `COC(=O)c1ccc(C(=O)NS(=O)(=O)c2cncc(Br)c2)cc1`, the cytotoxicity at 10 µM came out at 9.95%.

In the case of `CC(C)CCN1CC2(CCCN(C(=O)NCc3cccs3)C2)CCC1=O` (stereo unspecified), the cytotoxicity at 10 µM is -11.9%.

On to `CCC(CC)c1cc(CNC(=O)N2CCCC(C(=O)NC)C2)on1` (stereo unspecified), for which the cytotoxicity at 10 µM was -18.6%.

As to `CC(C)S(=O)(=O)NCC1CCCN(C(=O)c2ccc(Cl)cc2)C1` (stereo unspecified), the cytotoxicity at 10 µM is -3.44%.

Regarding `Cc1nnc(CN(C)CCCOc2cccc(Cl)c2)o1`, the cytotoxicity at 10 µM was 2.51%.

Consider `CCn1c(C2CCCN(Cc3ccc(F)cc3Cl)C2)nn(C)c1=O` (stereo unspecified), for which the cytotoxicity at 10 µM is -2.75%.

`CCC(CO)N(Cc1ccncc1)Cc1c[nH]nc1-c1ccc(F)cc1` (stereo unspecified): the cytotoxicity at 10 µM is -5.5%.

On to `COC(=O)C1CN(CC(=O)Nc2cc(F)ccc2F)c2ccccc21` (stereo unspecified), for which the cytotoxicity at 10 µM amounted to 8.32%.

As to `Cc1cccc(CN2CC3(CCN(S(=O)(=O)C4CC4)CC3)OCC2=O)n1`, the cytotoxicity at 10 µM is -3.27%.

As for `O=C(Cc1cccs1)N1CCOCC1c1ccccc1` (stereo unspecified), the cytotoxicity at 10 µM is -6.73%.

For the compound `C[C@@H]1CN(C(=O)c2ccncc2)CC[C@@]1(O)C1CCOCC1`, the cytotoxicity at 10 µM stood at 0.301%.

Take `CNS(=O)(=O)c1ccccc1N1CCN(C(C)C(N)=O)CC1` (stereo unspecified): the cytotoxicity at 10 µM is 4.87%.

For the compound `CN(Cc1ccncn1)C(=O)C1(Oc2ccc(Cl)cc2)CCNCC1`, the cytotoxicity at 10 µM was found to be 18.5%.

Regarding `CSc1ccccc1NC(=O)N1C[C@@H](N(C)C)[C@H](c2ccc(C)cc2)C1`, the cytotoxicity at 10 µM is -12%.

`Cc1cc(C)c2nc(C)c(C(=O)N3CCC(N4CCCC4)CC3)cc2c1`: the cytotoxicity at 10 µM is -3.19%.

Turning to `N[C@@H]1CCCN(C(=O)Cc2c[nH]c3ccccc23)[C@H]1c1ccccc1F`, the cytotoxicity at 10 µM is 7.45%.

For the compound `COc1ccc(CN(C)C(=O)Cc2c(C)nn(C)c2C)cc1F`, the cytotoxicity at 10 µM was found to be 17%.

In the case of `CC(C)(C)C(O)CN1CCN(C(=O)COCC2CC2)CC1` (stereo unspecified), the cytotoxicity at 10 µM is 5.54%.

Turning to `Cc1cc(C(=O)Cn2cnnc2[S+](C)[O-])cc(C)c1F` (stereo unspecified), the cytotoxicity at 10 µM was determined as 4.31%.

`Cn1nc(CN2CCCC2)c2c1CN(C(=O)c1cnccn1)CC2`: the cytotoxicity at 10 µM is -147%.

For the compound `COc1ncccc1NC(=O)NCC1CCS(=O)(=O)C1` (stereo unspecified), the cytotoxicity at 10 µM was -9.16%.

For the compound `Cc1ccc(OC2CCN(C(=O)C(C)Cn3cccn3)CC2)cc1` (stereo unspecified), the cytotoxicity at 10 µM was -2.09%.

Take `Fc1cccc(N2CCCC3(C2)CN(c2cnccn2)CCO3)c1` (stereo unspecified): the cytotoxicity at 10 µM was determined as 8.49%.

Take `CC(C)(C)c1n[nH]cc1CNC1CCC(OCC(F)(F)F)CC1` (stereo unspecified): the cytotoxicity at 10 µM is -0.0197%.

For the compound `O=C(NC1CCCCC1)N1C[C@H]2CN(c3cnccn3)C[C@@]2(C(=O)O)C1`, the cytotoxicity at 10 µM is 13.7%.

Regarding `Cc1ccnc(NS(=O)(=O)c2cc(C(N)=O)n(C)c2)c1`, the cytotoxicity at 10 µM came out at 0.814%.

Consider `Cn1cc(CNCCOc2ccc(F)c(F)c2)c(-c2cccnc2)n1`, for which the cytotoxicity at 10 µM was -2.53%.

For the compound `Cc1cccc2c1nc(CCO)n2-c1ccc(C(=O)N2CCOCC2)o1`, the cytotoxicity at 10 µM was 3.69%.

For `c1ccc(CN2CCC(CCNc3ncnc4c3CCNCC4)C2)cc1` (stereo unspecified), the cytotoxicity at 10 µM is -0.16%.

In the case of `CS(=O)(=O)NCCCNCc1cc(F)ccc1Br`, the cytotoxicity at 10 µM worked out at 15.7%.

Consider `Cn1cc(C(=O)N2CCCC(CN3CCCC3=O)C2)cn1` (stereo unspecified), for which the cytotoxicity at 10 µM was -12.6%.

Consider `O=C(NCc1nncn1-c1ccccc1)C1CC(=O)N(CC2CC2)C1` (stereo unspecified), for which the cytotoxicity at 10 µM was -2.97%.

Consider `Cc1cc(C)c(OCC(=O)NS(=O)(=O)c2c(C)noc2C)c(C)c1`, for which the cytotoxicity at 10 µM was -6.64%.

`CC(C)CCc1noc(CN2CCCN(C(=O)c3ccco3)CC2)n1`: the cytotoxicity at 10 µM was -7.06%.

On to `O=C(NCc1cccnc1)N1CCSCC1CCO` (stereo unspecified), for which the cytotoxicity at 10 µM was -1.46%.

With `O=C(NCCc1cccs1)[C@]12COC[C@H]1CN(Cc1ccncc1)C2`, the cytotoxicity at 10 µM is -114%.

`O=C1CCN(C(=O)C2(c3ccc(F)cc3)CCOCC2)CCN1`: the cytotoxicity at 10 µM is -4.97%.

`COc1ccc(CCN(C)C(=O)c2cc(C(C)=O)c[nH]2)cc1OC`: the cytotoxicity at 10 µM worked out at 5.38%.

Take `Cc1c[nH]c(CN(C)C(=O)c2ccc(CSc3nnc[nH]3)o2)n1`: the cytotoxicity at 10 µM is 1.12%.

`CC(C)(C)c1noc(CCCC(=O)NCC2CCS(=O)(=O)C2)n1` (stereo unspecified): the cytotoxicity at 10 µM is -15.4%.

For `Cc1cc(C(=O)N2CCCC2)ccc1NCC(=O)N1CCOCC1`, the cytotoxicity at 10 µM is -5%.

Take `CC(C)CCN1CCN(C(=O)c2c[nH]nn2)CC1`: the cytotoxicity at 10 µM was determined as 1.64%.

For `CN(C)c1ccc(NC(=O)N2CCc3sccc3C2)cn1`, the cytotoxicity at 10 µM is -4.16%.

With `Cn1ccc(NC(=O)CN2CCN(C3CCCC3)C(=O)C2)n1`, the cytotoxicity at 10 µM worked out at 4.31%.

`Cc1cc(F)cc2c(N3CCC(S(N)(=O)=O)CC3)c(C#N)cnc12`: the cytotoxicity at 10 µM stood at 0.79%.

For the compound `O=C(NCCN1CCCCCC1)c1cccc(Cl)c1Cl`, the cytotoxicity at 10 µM is 5.8%.

In the case of `Nc1nccc(C2CCN(c3cnccn3)C2)n1` (stereo unspecified), the cytotoxicity at 10 µM came out at 1.43%.

Consider `CC1CCN(Cc2cnc(S(=O)(=O)CC3CC3)n2CC2CCCO2)CC1` (stereo unspecified), for which the cytotoxicity at 10 µM was determined as 6.17%.

For the compound `COc1cccc2c1OCC(C(=O)N1CCN(S(C)(=O)=O)CC1)C2` (stereo unspecified), the cytotoxicity at 10 µM was -7.23%.

On to `CCOc1ccc(CNC(C)c2cccc(S(=O)(=O)NC)c2)cc1` (stereo unspecified), for which the cytotoxicity at 10 µM came out at 16.1%.

As for `CC(C)=CCN1CC2(CCN(Cc3c(F)cccc3F)CC2)CC1=O`, the cytotoxicity at 10 µM is -17%.

As to `O=C(NCCN1CCOCC1)c1cnc(Cc2ccc(F)cc2)s1`, the cytotoxicity at 10 µM is 16.7%.

Take `CCOC(=O)C(CO)NC(=O)CCc1cccc(OC2CCCC2)c1` (stereo unspecified): the cytotoxicity at 10 µM is -7.08%.

Consider `O=C(c1cccnc1O)N1CCN(CCc2cccs2)CC1`, for which the cytotoxicity at 10 µM was -8.86%.

`O=C1[C@H]2CN(Cc3ccco3)C[C@H]2CN1c1ccsc1`: the cytotoxicity at 10 µM is -71.9%.

For the compound `CN1CC(C(=O)NCCc2ccn(-c3ccc(F)cc3)n2)CC1=O` (stereo unspecified), the cytotoxicity at 10 µM is 3.38%.

Take `Cn1nnnc1SCc1cc2c(cc1Cl)OCO2`: the cytotoxicity at 10 µM was 1.14%.

With `C/C(NC(=O)c1ccco1)=C1/C(=O)C[C@@H]2[C@H]1C2(C)C`, the cytotoxicity at 10 µM came to 2.41%.

`COCCN1C[C@@H]2[C@@H](OC)CCN(Cc3cccc(C)n3)[C@@H]2C1`: the cytotoxicity at 10 µM is -9.41%.

`CCC[C@@H]1CN(Cc2cc3c(cc2OC)OCCO3)C[C@H]1C(=O)O`: the cytotoxicity at 10 µM was -9.47%.

For the compound `CCCn1cnnc1CNC1CSCCSC1`, the cytotoxicity at 10 µM is -7.31%.

As for `CCN1CCC(CNCc2cc(C)ccc2OC)C1` (stereo unspecified), the cytotoxicity at 10 µM is 17.4%.

Regarding `CNC(=O)CN1CCCC12CCN(C(=O)c1ccc(F)cc1)CC2`, the cytotoxicity at 10 µM worked out at 5.03%.
